ChEMBL document CHEMBL2086281, “Design, synthesis and 3D-QSAR analysis of novel 2-hydrazinyl-4-morpholinothieno[3,2-d]pyrimidine derivatives as potential antitumor agents” (Eur J Med Chem, 2012)

Tests used:
NCI-H460 [1] = assay: Cytotoxicity against human H460 cells assessed as growth inhibition after 72 hrs by MTT assay; type: functional, cell-based; settings: NCI-H460, 72 h
Outline: (§1)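 Cells grown in MEM with 10% FBS. About 4×10^3 cells/well were pre-incubated for 24 h at 37 °C in 5% CO₂, then exposed to compound at the indicated final concentrations for 72 h. MTT was added to 5 µg/mL final for 4 h at 37 °C. IC50 is the mean of three determinations.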

NCI-H1975 = assay: Cytotoxicity against human NCI-H1975 cells assessed as growth inhibition after 72 hrs by MTT assay; type: functional, cell-based; settings: NCI-H1975, 72 h
Outline: as §1, with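 “°C. Formazan was dissolved in DMSO and read at 492 nm, with 630 nm as reference.” for “°C.”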

MDA-MB-231 [2] = assay: Cytotoxicity against human MDA-MB-231 cells assessed as growth inhibition after 72 hrs by MTT assay; type: functional, cell-based; settings: MDA-MB-231, 72 h
Outline: as §1, with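 “°C. Formazan was dissolved in DMSO and read at 492 nm, with 630 nm as reference.” for “°C.”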

HT-29 [3] = assay: Cytotoxicity against human HT-29 cells assessed as growth inhibition after 72 hrs by MTT assay; type: functional, cell-based; settings: HT-29, 72 h
Outline: as §1, with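 “°C. Formazan was dissolved in DMSO and read at 492 nm, with 630 nm as reference.” for “°C.”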

[4] = Cytotoxicity against human U87MG cells assessed as growth inhibition after 72 hrs by MTT assay; type: functional, cell-based, U-87MG ATCC; settings: U-87 MG
Outline: as §1, with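 “°C. Formazan was dissolved in DMSO and read at 492 nm, with 630 nm as reference.” for “°C.”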

MDA-MB-231 [5] = assay: Ratio of GDC-0941 IC50 to compound IC50 for human MDA-MB-231 cells assessed as growth inhibition after 72 hrs by MTT assay; type: functional
NCI-H460 [6] = assay: Ratio of GDC-0941 IC50 to compound IC50 for human H460 cells assessed as growth inhibition after 72 hrs by MTT assay; type: functional
NCI-H226 = assay: Cytotoxicity against human NCI-H226 cells assessed as growth inhibition after 72 hrs by MTT assay; type: functional, cell-based; settings: NCI-H226, 72 h
Outline: as §1, with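 “°C. Formazan was dissolved in DMSO and read at 492 nm, with 630 nm as reference.” for “°C.”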

HepG2 = assay: Cytotoxicity against human HepG2 cells assessed as growth inhibition after 72 hrs by MTT assay; type: functional, cell-based; settings: HepG2, 72 h
Outline: as §1, with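 “°C. Formazan was dissolved in DMSO and read at 492 nm, with 630 nm as reference.” for “°C.”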

HT-29 [7] = assay: Ratio of GDC-0941 IC50 to compound IC50 for human HT-29 cells assessed as growth inhibition after 72 hrs by MTT assay; type: functional
A549 = assay: Cytotoxicity against human A549 cells assessed as growth inhibition after 72 hrs by MTT assay; type: functional, cell-based; settings: A549, 72 h
Outline: as §1, with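 “°C. Formazan was dissolved in DMSO and read at 492 nm, with 630 nm as reference.” for “°C.”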

SGC-7901 = assay: Cytotoxicity against human SGC7901 cells assessed as growth inhibition after 72 hrs by MTT assay; type: functional, cell-based; settings: SGC-7901, 72 h
Outline: as §1, with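 “°C. Formazan was dissolved in DMSO and read at 492 nm, with 630 nm as reference.” for “°C.”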

Row | SMILES | IC50 (NCI-H460 [1]; read-out: IC50) [µM] | IC50 (NCI-H460 [1]; read-out: pIC50 (converted)) [µM] | IC50 (NCI-H1975) [µM] | IC50 (MDA-MB-231 [2]) [µM] | IC50 (HT-29 [3]) [µM] | IC50 [4] [µM] | Ratio IC50 (MDA-MB-231 [5]) | Ratio IC50 (NCI-H460 [6]) | IC50 (NCI-H226) [µM] | IC50 (HepG2) [µM] | Ratio IC50 (HT-29 [7]) | IC50 (A549) [µM] | IC50 (SGC-7901) [µM]
1 | CC(C)(O)c1cc2nc(N/N=C/c3cn(Cc4cccc(Cl)c4)c4ccccc34)nc(N3CCOCC3)c2s1 | 0.84 | 0.832 | 23.8 | 3.22 | 0.87 | 8.91 | – | – | – | – | – | – | –
2 | N#Cc1ccc(Cn2cc(/C=N/Nc3nc(N4CCOCC4)c4sccc4n3)c3ccccc32)cc1 | 1.62 | 1.62 | – | > 100 | 25.5 | – | – | – | – | – | – | – | –
3 | Fc1ccccc1Cn1cc(/C=N/Nc2nc(N3CCOCC3)c3sccc3n2)c2ccccc21 | 0.86 | 0.871 | > 100 | 9.24 | 3.28 | 22.6 | – | – | – | – | – | – | –
4 | Fc1ccc(Cn2cc(/C=N/Nc3nc(N4CCOCC4)c4sccc4n3)c3ccccc32)cc1 | 0.41 | 0.407 | > 100 | 12.3 | 1.79 | 8.83 | – | – | – | – | – | – | –
5 | Clc1ccc(Cn2cc(/C=N/Nc3nc(N4CCOCC4)c4sccc4n3)c3ccccc32)cc1Cl | 0.74 | 0.741 | > 100 | > 100 | 16.2 | > 100 | – | – | – | – | – | – | –
6 | Cc1ccc(Cn2cc(/C=N/Nc3nc(N4CCOCC4)c4sccc4n3)c3ccccc32)cc1 | 0.83 | 0.832 | 33.1 | 9.73 | 3.31 | 4.97 | – | – | – | – | – | – | –
7 | CC(C)(O)c1cc2nc(N/N=C/c3cn(Cc4cccc(F)c4)c4ccccc34)nc(N3CCOCC3)c2s1 | 0.42 | 0.427 | 19.7 | 7.2 | 0.38 | 7.82 | – | – | – | – | – | – | –
8 | Clc1ccc(Cn2cc(/C=N/Nc3nc(N4CCOCC4)c4sccc4n3)c3ccccc32)cc1 | 0.36 | 0.355 | – | 2.7 | 5.76 | 15.6 | – | – | – | – | – | – | –
9 | CC(C)(O)c1cc2nc(N/N=C/c3cn(Cc4cccc(C#N)c4)c4ccccc34)nc(N3CCOCC3)c2s1 | 0.36 | 0.363 | – | 5.61 | 1.39 | 6.64 | – | – | – | – | – | – | –
10 | Clc1cccc(Cn2cc(/C=N/Nc3nc(N4CCOCC4)c4sccc4n3)c3ccccc32)c1 | 0.54 | 0.537 | > 100 | 9.74 | 2.98 | 5.96 | – | – | – | – | – | – | –
11 | NNc1nc(N2CCOCC2)c2sccc2n1 | 42.2 | – | – | 63.8 | 23.4 | – | – | – | – | – | – | – | –
12 | CC(C)(O)c1cc2nc(N/N=C/c3cn(Cc4ccc(C#N)cc4)c4ccccc34)nc(N3CCOCC3)c2s1 | 4.53 | 4.57 | – | 6.31 | 2.54 | – | – | – | – | – | – | – | –
13 | Fc1cccc(Cn2cc(/C=N/Nc3nc(N4CCOCC4)c4sccc4n3)c3ccccc32)c1 | 0.23 | 0.224 | 19 | 1.11 | 0.39 | 12.6 | 66.5 | 3.8 | 0.91 | 1.1 | 1.7 | 8.7 | 0.8
14 | COc1cc(/C=N/Nc2nc(N3CCOCC3)nc(N3CCOCC3)n2)cc(OC)c1O | 9.2 | – | – | > 100 | 20.2 | – | – | – | – | – | – | – | –
15 | CS(=O)(=O)N1CCN(Cc2cc3nc(-c4cccc5[nH]ncc45)nc(N4CCOCC4)c3s2)CC1 [PICTILISIB] | – | – | 0.27 | 73.8 | 0.66 | 7.77 | – | – | 2.9 | 1 | – | 6.9 | 1.8
16 | CC(C)(O)c1cc2nc(N/N=C/c3cn(Cc4ccccc4F)c4ccccc34)nc(N3CCOCC3)c2s1 | 1.1 | 1.1 | 15.6 | 1.66 | 1.05 | 3.92 | – | – | – | – | – | – | –
17 | CC(C)(O)c1cc2nc(N/N=C/c3cn(Cc4cccc(Cl)c4Cl)c4ccccc34)nc(N3CCOCC3)c2s1 | 7.22 | 7.24 | – | > 100 | 3.7 | – | – | – | – | – | – | – | –
18 | C=CCc1cccc(/C=N/NC(=O)CN2CCN(Cc3ccccc3)CC2)c1O [PAC-1] | 3.57 | – | – | 6.11 | 0.97 | – | – | – | – | – | – | – | –
